Test results as given in ChEMBL document CHEMBL4513216, “Probing the Open Global Health Chemical Diversity Library for Multistage-Active Starting Points for Next-Generation Antimalarials” (ACS Infect Dis, 2020).

Experiment: Toxicity liver stage against HepG2, at 10uM
Type: cell-based
Set-up: test concentration 10 uM, cell line HepG2-A16-CD81EGFP
Details: human, HepG2-A16-CD81EGFP cells; read-out: INHIBITION
In short: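 Uninfected HepG2-A16-CD81EGFP cells, 3 × 10^3 per well, 1536-well, plated on prespotted compound at 10 μM final, parasite-free screening media added to match infected plates; puromycin 10 μM positive, DMSO 0.5% negative; run in parallel with 48 h PbLuc assay at 37 °C, 5% CO2; viability by CellTiter-Glo luminescence, normalized to controls.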

Structure (SMILES)	cytotoxicity at 10 µM [%]
CC1=N[C@@]2(CC[C@@H]3CN(C(=O)NCCc4ccccc4)C[C@@H]32)C(=O)N1	-75.4
Cn1cnc(-c2nc(C(=O)NCC3CCCO3)c3ccccn23)c1 (configuration not stated)	-109
Cc1noc(C)c1CN1C[C@@H](N(C)Cc2ccco2)[C@H]2OCCC[C@H]21	-70.9
CC(C)N(C)C(=O)c1coc(CN2CCN(c3ccccc3F)CC2)n1	7.31
Cc1cc(CN2CCN(CCOc3cccc(C#N)c3)CC2)no1	-11.6
Cc1ccc(OCCNC(=O)C2CCOCC2)c(C)c1	16.4
CCOc1ccc(-c2ccnc(C)n2)cc1C(=O)O	5.59
Cc1ccc(C(=O)N2CCC3(CC2)COC(COc2ccccn2)C3)o1 (configuration not stated)	-0.954
Cc1csc(N2CCN(Cc3ccccn3)CC2C)n1 (configuration not stated)	-8.84
O=C(NCc1cccs1)NCC1(O)CCc2ccccc2C1 (configuration not stated)	-13.8
CS(=O)(=O)N1CCC(CNC(=O)c2cnccn2)CC1	0.503
O=C(c1cn(-c2cccc(Cl)c2F)nn1)N1CCCSCC1	3.98
CNC(=O)[C@@H]1C[C@H](N)CN1Cc1cc2cc(OC)ccc2nc1O	-6.69
Cn1nc(CN2CCCC2)c2c1CN(C(=O)c1ccc[nH]1)CC2	6.86
Cc1c(CN2CCCCC2)c(O)n(CCCO)c(=O)c1C#N	-5.03
N#Cc1cccc(OCCN2CCCC2C(=O)NCC(F)(F)F)c1 (configuration not stated)	-5.88
CCc1cnc(N2CCC3(CCN(CC)C3=O)CC2)nc1	1.61
Cc1nc(CN2CCC3(CC2)C(=O)N(C)CCN3C)cs1	4.37
Cc1csc(CNC(=O)N2CCN(Cc3cc(C)on3)CC2)n1	-5.49
Cc1cc(C(=O)N2C[C@@H]3CC[C@H]2CN(C(=O)c2ccncc2)C3)cs1	-2.56
CCCc1nc(N(C)CCN2CCCCCC2)c2cnn(C)c2n1	3.22
CC1CCN(CC(=O)NC2CCN(C(C)c3ccccc3)CC2)CC1 (configuration not stated)	-6.36
CCc1c(C(=O)N2CCC3(CC(=O)NC3=O)C2)csc1C (configuration not stated)	1.62

Structure (SMILES)	cytotoxicity at 10 µM [%]
Cc1ccc(N2CCC(NC(C)c3cccs3)CC2)nc1 (configuration not stated)	-9.64
CC(=O)Nc1ncc(S(=O)(=O)Nc2ccccc2F)s1	14.4
Cc1cccc(C(=O)N2C[C@@H]3OCCN(CCN4CCCC4)[C@@H]3C2)n1	-65
O=C(c1cc(-n2cccn2)ccc1Cl)N1CCC(N2CCCC2=O)CC1	-2.08
CCOC(=O)[C@H]1[C@@H](O)C(=O)N(C)C12CCN(C(=O)C(CC)CC)CC2	-4.47
CCCS(=O)(=O)N1C[C@@H]2C[C@H](C(=O)N3CCOCC3)[C@H](C1)O2	-1.95
O=C(Nc1nncs1)c1ccc(O)nc1	-6.37
c1coc(CN2CCCn3c(nnc3Cn3cccc3)C2)c1	-0.314
CN(C)C(=O)NCc1cc2n(n1)CCCN(CC1CCCNC1)C2 (configuration not stated)	-4.07
CNC(=O)NCc1nn(-c2ccccc2)c2c1CCC2	-10.8
Cc1nsc(NCc2ccc(CS(=O)(=O)NC(C)C)cc2)n1	-2.8
Cc1nc(CN2CCCC(NCc3cnn(C)c3)C2)no1 (configuration not stated)	-2.53
CC(C)N(Cc1ccc(C#N)cc1)C(=O)NCCNc1ncccn1	3.78
Cc1ccc(-c2noc(C3CCN3C(=O)c3ccn(C)n3)n2)s1 (configuration not stated)	3.56
O=C(O)c1cccc(CN2CCCC(c3ccn[nH]3)C2)c1 (configuration not stated)	3.98
Cc1ccc(CNC(=O)NCc2ccco2)s1	3.47
CCCC(C)(C)NC(=O)c1cnc(CC)s1	10.2
Cc1nccc(CNC(=O)CCc2c(C)nc3cc(O)nn3c2C)n1	-1.56
Cc1cc(NC(=O)c2ccc(N3CCOCC3)cc2)[nH]n1	-28.5
O=S(=O)(NCCCn1cncn1)c1ccc2c(c1)CCC2	3.03
CCN(CCNC(=O)C1CCN(C(C)=O)CC1)c1ccccc1C	-6.19
CN(C)Cc1cnc(C2CCN(C(=O)c3ccc(F)cc3)C2)[nH]1 (configuration not stated)	-1.92
CC(=O)N1CCO[C@@H]2CN(Cc3cccc(Cl)c3)C[C@@H]2C1	-104

Structure (SMILES)	cytotoxicity at 10 µM [%]
CN1CCC2(CC1)OC(C(=O)NCc1cccnc1)Cn1ccnc12 (configuration not stated)	-87.3
CC(=O)N1CCCN(C(=O)Nc2ccccc2N2CCOC2=O)CC1	0.334
CC(C)CN1CCCC2(CCN(C(=O)c3cnccn3)C2)C1 (configuration not stated)	2.39
CCc1ccc(CNc2cc(N3CCCC3CO)ncn2)s1 (configuration not stated)	-13
CCc1nnc2n1CCN(CCS(=O)(=O)c1ccccc1)C2	-11.6
COc1ccc(CC2(C(=O)O)CCN(c3nc(C)ncc3C)CC2)cc1	-21.8
CN1CCCN(Cn2nc(-c3ccccc3F)ccc2=O)CC1	9.77
CCC(O)CN1CCN(C(=O)c2ccnc(N(C)C)c2)CC1 (configuration not stated)	-7.87
Cc1occc1C(=O)N1CCOC2(CCCC2)C1	-10.9
Cc1ccc(N2CCC3(CN(Cc4ccncc4)CCC3(F)F)C2)nn1 (configuration not stated)	28.6
COc1ccc2c(c1)c(-c1nc(C)ncc1CN)cn2C	21.7
Cn1cc(CN(Cc2ccccc2)Cc2ccccn2)cn1	19.1
O=C(CCc1ccc(F)cc1)NS(=O)(=O)c1ccc2c(c1)OCCCO2	4.4
O=C1N(Cc2ccc(F)c(F)c2)CCCC1(O)CNCc1ncc[nH]1 (configuration not stated)	-4.27
CN1CCC(c2cncc(N(C)C)n2)CC1	-11.5
CN(CC(=O)Nc1ccncc1)CC1CCCN1c1cccnn1 (configuration not stated)	-2.01
CO[C@H]1CN(Cc2c(C)ccc3ncccc23)CC[C@H]1N	-146
Cn1ccc(C(=O)Nc2nc(-c3ccc4c(c3)CCO4)cs2)cc1=O	-9.46
CC(Cn1cccn1)NCc1ccc(OCc2ccncc2)cc1 (configuration not stated)	-29.9
COc1coc(CN2CCCC3(CCC(=O)N(CC4CC4)C3)C2)cc1=O (configuration not stated)	-34.4
COc1ccc(Cl)cc1C(C(=O)O)N1CCSCC1 (configuration not stated)	-10.8
CCC(CO)(CO)NC(=O)C1CCC(=O)N(CCc2ccccc2)C1 (configuration not stated)	-2.78
O=C(O)C1CCCN1c1nc(C2CC2)cc(C(F)(F)F)n1 (configuration not stated)	7.55

Structure (SMILES)	cytotoxicity at 10 µM [%]
Cc1nc(Nc2nnc(C)s2)cc(C2CCCN2c2ccncn2)n1 (configuration not stated)	-14.3
C[S+]([O-])c1nncn1CCc1ccccc1 (configuration not stated)	-12.6
COc1c(CNC2CCc3cc(C)ccc32)c(C)nn1C (configuration not stated)	-0.0225
COCCN1CCOCC12CCN(c1nccs1)CC2	-102
CCOC1CC2(CCN(C(=O)Cc3ccccn3)CC2)C1	-90.9
CC1(C)OCC2(CO1)CN(C(=O)c1ccccc1Br)C2	-7.31
CN(C)CCN(Cc1cccc(F)c1)C(=O)c1ccn(C)c(=O)c1	-3.92
O=C(Cc1c[nH]c2ccccc12)NCC1CCN(Cc2c[nH]cn2)C1 (configuration not stated)	2.34
CNC(=O)[C@@]12CCO[C@@H]1CCN(S(=O)(=O)c1cccc(C)c1)C2	-1.8
O=C(C1CCCCO1)N1CCc2ncnc(NCc3ccon3)c2CC1 (configuration not stated)	13.1
O[C@@H]1CN(Cc2ccncc2)C[C@H]1Oc1ccccc1	-1.44
N#Cc1ccc(CN2CCCCC2Cn2cncn2)cc1 (configuration not stated)	-1.05
N#Cc1cccc(NC(=O)N(CC(F)F)C2CC2)c1	-16.1
Cc1nnc2n1CCN(Cc1nc(-c3ccoc3)no1)C2	-5.86
CSc1ncccc1C(=O)Nc1ccc(Cn2ccccc2=O)cc1	2.77
Cn1cccc1C(=O)NCc1ccnc(C2CCCOC2)n1 (configuration not stated)	3.41
CC(C)Cc1nnc(NCc2ccsc2)o1	-0.699
N#Cc1cccc(CNC(=O)NC2CCN(CC(F)F)CC2)c1	4.16
Cc1csc(C(C)(C)NCCCS(C)(=O)=O)n1	6.11
CC(=O)N[C@@H]1CN(CC(=O)NCc2ccccc2C)C[C@H]1C(C)C	4.25
Cc1n[nH]c(-c2ccc(NC(=O)C(C)(C)N3CCN(C)CC3)cc2)n1	-0.876
CS(=O)(=O)NC[C@]12COC[C@H]1CN(C(=O)CC1CCCC1)C2	-101
N#CC1Sc2nnc(-c3ccccc3Br)n2N=C1N (configuration not stated)	-4.81

Structure (SMILES)	cytotoxicity at 10 µM [%]
Cc1ccsc1CNC(=O)NC(C)c1ccc2c(c1)CCC(=O)N2 (configuration not stated)	5.31
Cn1cc(C(=O)O)c(-c2ccc(F)cc2F)n1	-4.03
Cc1ccc(F)cc1S(=O)(=O)NCc1cccc(C(=O)N2CCCC2)c1	-15.1
CCN1CCC(N2C[C@@H](C(=O)O)[C@H](c3cccc(OC)c3)C2)CC1	-2.85
COc1ccc(C[C@H]2CN(C(=O)c3ncccn3)CC[C@@H]2OC)cc1	4.65
CN1CC(=O)N(C2CCNCC2)Cc2c(NC3CCC3)ncnc21	3.9
Cc1nnc(N2CCCC3(CN(Cc4ccc(F)cc4)CCO3)C2)o1 (configuration not stated)	-6.63
Nc1cccnc1N1CCCCCC1	4.45
COC(=O)c1cc(C(=O)N2CCCCC2C)n(-c2ccccc2)n1 (configuration not stated)	-13.7
c1ccc2c(c1)OCCC2NCc1ccc(N2CCOCC2)cc1 (configuration not stated)	-13.7
Cn1cc(CN2C[C@@H](F)[C@@H](OCc3nc4cnccc4[nH]3)C2)cn1	6.88
CCOCC1CC2(CCN(Cc3ccccn3)CC2)CO1 (configuration not stated)	-0.671
Cn1ccnc1NC[C@@H]1CCC[C@@H]2CN(Cc3cccnc3)C[C@@H]21	5.55
Cn1ncc2c1CCCN(C(=O)C1CCC1)C2	-3.15
CCN1CCN(C)C(=O)C12CCN(Cc1ccsc1)CC2	1.14
CCS(=O)(=O)N1CCC(c2nc(C)c(C)c(N3CCCC3)n2)CC1	1.27
c1ccc(C(OCCNC2CCc3ncnn3C2)c2ccccc2)cc1 (configuration not stated)	-18.4
CC(C)NC(=O)N1CCN(C(=O)c2ccco2)CC2(CC(=O)N(C)C2)C1 (configuration not stated)	6.15
CN(CCn1cccn1)S(=O)(=O)c1ccc(C#N)cc1	-4.81
COc1cnc(CSc2nnc(C)s2)cc1OCC(=O)NC1CCCC1	3.43
